We go through one compound from ChEMBL document CHEMBL3259553 (J Med Chem, 2014).

For data set [1], the system named is Homo sapiens. The data set can be described thus: Toxicity in healthy human with mildly elevated LDL-C level assessed as effect on effect on liver enzymes at 5 to 200 mg, po qd for 2 weeks by multiple ascending dose study. In kind it is organism-based. Particulars: in vivo, 336 h. In outline:
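Multiple ascending dose study after single ascending dose study. Healthy subjects with LDL-C >110 mg/dL received once daily oral doses of 5 to 200 mg for 2 weeks. Safety and tolerability were assessed, covering QT interval, heart rate, vital signs and liver enzymes.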

A short description of data set [2]: AUC in rat at 5 mg/kg, iv. Format: ADME, organism-based. More on the design: dose 5 mg/kg, route intravenous. As to conditions: plasma.
For data set [3], the species on record is Mus musculus. The data set can be described thus: Antidyslipidemic activity in diet-induced obese C57Bl/6J mouse model assessed as lowering glucose level to near normal level. In kind it is functional, organism-based.
For a further data set, the species on record is Oryctolagus cuniculus. The data set is described as follows: Toxicity in hypercholesterolemic rabbit model assessed as effect on TSH level. In kind it is organism-based. As to conditions: in vivo.
Data set [4] in a line: Tmax in rat at 5 mg/kg, po. Format: ADME, organism-based. More on the design: dose 5 mg/kg, route oral. As to conditions: in vivo. The method in brief: (§1)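 Rat pharmacokinetics after a 5 mg/kg dose given iv, or given orally as a suspension. Values are means with SD from N = 3 rats.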
For data set [5], the system named is Homo sapiens. The data set can be described thus: Toxicity in healthy human with mildly elevated LDL-C level assessed as reversible reduction in free T4 level at 100 mg, po qd for 2 weeks. Particulars: in vivo, 336 h. In kind it is organism-based. More on the design: scale not given: the % may be the effect or the level left. In outline: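 Healthy subjects with LDL-C >110 mg/dL received once daily oral doses for 2 weeks in a multiple ascending dose study. Free T3, free T4 and TSH were compared with placebo.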

In data set [6] the test system is Mus musculus. The data set is described as follows: Antidyslipidemic activity in diet-induced obese C57Bl/6J mouse model assessed as reduction in liver triglycerides at 0.3 to 10 mg/kg, po administered daily for 23 days. In kind it is functional, organism-based. In outline:
(§2)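 C57Bl/6J mice aged six weeks were fed a high fat diet for 34 weeks. Body weight and food intake were monitored. BMD and body composition were assessed on day 22, and laboratory assessments were made at study end.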

Data set [7] relates to Homo sapiens. The data set can be described thus: Antidyslipidemic activity in healthy human with mildly elevated LDL-C level assessed as reduction in triglyceride at 50 to 200 mg, po qd for 2 weeks by multiple ascending dose study relative to placebo control. More on the design: scale not given: the % may be the effect or the level left. Format: functional. In outline:
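Multiple ascending dose study lasting 2 weeks, run after a single ascending dose study. Healthy subjects with LDL-C >110 mg/dL took oral doses once daily from 5 to 200 mg. Safety, thyroid axis measures (free T4, free T3, TSH), heart rate, QT and liver enzymes were monitored. Lipid changes were compared with placebo.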

The next data set relates to Caco-2. The data set is described as follows: Permeability from apical to basolateral side of human Caco2 cells. Format: ADME, cell-based. On the technique in general: Caco-2 cells form a polarised layer with tight junctions and transporters.
The subject of data set [8] is Homo sapiens. The data set can be described thus: Antidyslipidemic activity in healthy human with mildly elevated LDL-C level assessed as reduction in lipids at 80 mg, po qd. Format: functional, organism-based.
Data set [9] concerns Mus musculus. The data set is described as follows: Antidyslipidemic activity in diet-induced obese C57Bl/6J mouse model assessed as reduction in liver size at 0.3 to 10 mg/kg, po administered daily for 23 days. In kind it is functional, organism-based. The method in brief:
as §2

Data set [10] deals with Mus musculus. The data set can be described thus: Antidyslipidemic activity in diet-induced obese C57Bl/6J mouse model assessed as reduction in cholesterol level at 0.3 to 10 mg/kg, po administered daily for 23 days. Format: functional, organism-based. The method in brief:
as §2

Data set [11] is filed under the species Rattus norvegicus. The data set is described as follows: Toxicity in hypercholesterolemic rat model assessed as effect on central thyroid axis. In kind it is organism-based. As to conditions: in vivo.
A short description of data set [12]: Plasma concentration in thyroidectomized rat at 5 mg/kg, ip measured after 6 hrs. Format: ADME, organism-based. More on the design: dose 5 mg/kg, route intraperitoneal. The method in brief: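 Thyroidectomized rats were dosed intraperitoneally at 5, 20 or 37.5 mg/kg, with 4 rats per group. Vehicle was 4% DMSO, 15% PEG-400 and 81% of 30% HPBCD in phosphate buffer. Cardiac α-MHC hnRNA, in arbitrary units, and plasma concentration were measured 6 h after dosing. Comparators were untreated thyroidectomized rats and euthyroid rats.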

For data set [13], the species on record is Rattus norvegicus. The data set is described as follows: Toxicity in hypercholesterolemic rat model assessed as effect on TSH level. Particulars: in vivo. In kind it is organism-based.
A short description of data set [14]: Oral bioavailability in rat at 5 mg/kg. Particulars: in vivo. In kind it is ADME, organism-based. In outline: as §1

Activity calls are given as the source filed them. The calls are words filed in the database; no cut-off is given here. Some results are limits rather than exact numbers.

As to `CC(C)c1cc(Oc2c(Cl)cc(-n3nc(C#N)c(=O)[nH]c3=O)cc2Cl)n[nH]c1=O` [RESMETIROM], the Activity entry with Homo sapiens [1] is “Non-toxic”; in the data set listed under Oryctolagus cuniculus it was “Non-toxic”; in the data set with Homo sapiens [5], 10%; with Homo sapiens [7] it was “<=60%”; in the data set filed under Rattus norvegicus [11] it was “Non-toxic”; in the data set listed under Rattus norvegicus [13], “Non-toxic”. Besides, the AUC (as a rule, the area under the concentration-time curve, a measure of exposure) in data set [2] stood at 38100 ng·h/mL. Further, the outcome in the data set filed under Mus musculus [3], in the data set with Mus musculus [6], with Homo sapiens [8], in the data set with Mus musculus [9] and in the data set on Mus musculus [10] was Active. For the same compound, the Tmax (in general, the time from dosing to the highest level) in data set [4] turned out to be 6 h. The permeability in the data set with Caco-2 was 1.37 ×10⁻⁶ cm/s. Besides, in [12], the concentration at 6 h was 15.4 µM. For the same compound, the bioavailability (usually dose-corrected exposure relative to a reference, in per cent) in data set [14] is 45%.
